Assay results from different studies.
Compare with care: the assays were run in different laboratories.
Read-out: enzyme activity
Mode: inhibitor
KIT: Mast/stem cell growth factor receptor Kit (KIT, Homo sapiens, UniProt P10721)
KIT T670I: Mast/stem cell growth factor receptor Kit (KIT, Homo sapiens, UniProt P10721, T670I)

| SMILES | target | method | concentration | inhibition [%] |
| --- | --- | --- | --- | --- |
| CS(=O)(=O)Nc1cccc(-c2csc(NC(=O)CSc3nc4nccnc4c(=O)n3CCc3ccccc3)n2)c1 | KIT | – | 10 µM | -5 |
| COc1cc(-c2cc(-c3ccc(N4CCNCC4)cc3)cnc2N)cc(OC)c1OC | Mast/stem cell growth factor receptor Kit (KIT, Homo sapiens, UniProt P10721, V560G) | – | 1 µM | 5 |
| CCCS(=O)(=O)Nc1ccc(F)c(C(=O)c2c[nH]c3ncc(-c4ccc(Cl)cc4)cc23)c1F | KIT | – | 1 µM | < 20 |
| CN1CC(Oc2cnc(C#N)cc2-c2ccn3nc(NC(=O)C4CC4)cc3c2)C1 | KIT | – | 1 µM | 4 |
| CC/C(=N\NC(=O)NCc1cccc(O)c1)c1ccc(O)c(C)c1O | Mast/stem cell growth factor receptor Kit (KIT, Homo sapiens, UniProt P10721, D816V) | – | 0.1 µM | 1.4 |
| COc1cc2ncnc(Nc3ccc(Oc4ccccc4)cc3C)c2cc1OC | KIT T670I | – | 1 µM | -9 |
| O=C(CSc1nc2nccnc2c(=O)n1CCc1ccccc1)Nc1nccs1 | Mast/stem cell growth factor receptor Kit (KIT, Homo sapiens, UniProt P10721, T670I/V559D) | – | 10 µM | 1 |
| CN(C)C1CCN(CC#Cc2nn(C3CCCC3)c3nc(NCc4ccccc4)ncc23)C1 (stereo not drawn) | KIT | FRET | 0.1 µM | 1 |
| COc1cc2ncnc(Nc3ccc(Oc4ccccc4)c(C)c3C)c2cc1OC | KIT T670I | – | 1 µM | -7 |
